Experimental data from the M2OR odorant receptor database.

Legend:
Conditions in all cases: stereoisomer not certain
OR52N4 (Homo sapiens) = target: T1, OR52N4 (Homo sapiens) (UniProt Q8NGI2)
T1 sequence (whole entry): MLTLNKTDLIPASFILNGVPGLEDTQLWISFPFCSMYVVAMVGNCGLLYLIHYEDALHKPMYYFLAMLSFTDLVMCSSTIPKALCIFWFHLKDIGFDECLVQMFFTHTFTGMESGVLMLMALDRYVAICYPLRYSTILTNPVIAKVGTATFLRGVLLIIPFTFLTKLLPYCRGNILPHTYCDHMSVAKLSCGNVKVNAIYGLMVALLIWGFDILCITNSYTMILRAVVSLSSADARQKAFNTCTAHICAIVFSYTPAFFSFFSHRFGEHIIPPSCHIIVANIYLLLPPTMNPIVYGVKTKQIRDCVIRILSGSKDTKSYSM
Procedure, shortened: (§1)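 Transient luciferase assays in mammalian cell lines were common, though methods varied by source. The values come from published papers and their supplementary material, with extra details from the original authors when needed. Responsive refers to a measured signal the original authors judged statistically different from baseline, and non-responsive (inactive) to the remainder.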

OR52N5 (Homo sapiens) = target: T2, OR52N5 (Homo sapiens) (UniProt Q8NH56)
T2 sequence (whole entry): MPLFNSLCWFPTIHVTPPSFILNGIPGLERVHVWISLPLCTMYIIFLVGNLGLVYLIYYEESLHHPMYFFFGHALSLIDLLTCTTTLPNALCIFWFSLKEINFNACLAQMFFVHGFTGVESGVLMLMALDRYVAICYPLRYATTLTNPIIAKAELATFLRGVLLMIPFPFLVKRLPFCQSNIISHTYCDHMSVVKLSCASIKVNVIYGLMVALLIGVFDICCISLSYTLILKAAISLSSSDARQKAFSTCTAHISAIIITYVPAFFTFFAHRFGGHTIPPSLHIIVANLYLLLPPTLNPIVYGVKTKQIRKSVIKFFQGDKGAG
Procedure, shortened: as §1

OR52R1 (Homo sapiens) = target: T3, OR52R1 (Homo sapiens) (UniProt Q8NGF1)
T3 sequence (whole entry): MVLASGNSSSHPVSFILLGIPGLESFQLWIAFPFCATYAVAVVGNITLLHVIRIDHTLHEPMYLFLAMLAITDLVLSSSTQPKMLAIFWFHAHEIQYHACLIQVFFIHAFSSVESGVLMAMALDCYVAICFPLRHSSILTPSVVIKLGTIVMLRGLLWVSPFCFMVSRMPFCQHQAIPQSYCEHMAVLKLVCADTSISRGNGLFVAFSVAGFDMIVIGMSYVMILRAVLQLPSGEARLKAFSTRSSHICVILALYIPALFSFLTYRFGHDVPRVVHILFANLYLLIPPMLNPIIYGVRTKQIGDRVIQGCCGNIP
Procedure, shortened: as §1

OR52W1 (Homo sapiens) = target: T4, OR52W1 (Homo sapiens) (UniProt Q6IF63)
T4 sequence (whole entry): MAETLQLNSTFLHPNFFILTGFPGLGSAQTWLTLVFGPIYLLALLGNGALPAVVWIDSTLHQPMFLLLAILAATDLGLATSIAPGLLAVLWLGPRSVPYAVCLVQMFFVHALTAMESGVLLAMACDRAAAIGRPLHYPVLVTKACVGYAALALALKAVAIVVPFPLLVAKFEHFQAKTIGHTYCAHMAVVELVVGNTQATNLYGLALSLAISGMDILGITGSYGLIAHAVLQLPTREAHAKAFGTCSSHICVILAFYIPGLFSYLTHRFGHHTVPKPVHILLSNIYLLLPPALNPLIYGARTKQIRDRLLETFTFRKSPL
Procedure, shortened: as §1

OR56A1 (Homo sapiens) = target: T5, OR56A1 (Homo sapiens) (UniProt Q8NGH5)
T5 sequence (whole entry): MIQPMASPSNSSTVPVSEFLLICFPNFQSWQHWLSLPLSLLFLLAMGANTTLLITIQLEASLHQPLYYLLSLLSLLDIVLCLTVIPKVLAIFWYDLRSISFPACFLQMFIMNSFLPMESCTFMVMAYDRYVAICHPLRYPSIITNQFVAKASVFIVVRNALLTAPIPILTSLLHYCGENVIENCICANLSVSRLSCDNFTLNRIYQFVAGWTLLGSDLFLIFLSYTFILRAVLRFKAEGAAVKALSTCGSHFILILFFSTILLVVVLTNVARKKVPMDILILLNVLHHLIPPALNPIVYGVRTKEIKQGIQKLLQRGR
Procedure, shortened: as §1

OR56A3 (Homo sapiens) = target: T6, OR56A3 (Homo sapiens) (UniProt Q8NH54)
T6 sequence (whole entry): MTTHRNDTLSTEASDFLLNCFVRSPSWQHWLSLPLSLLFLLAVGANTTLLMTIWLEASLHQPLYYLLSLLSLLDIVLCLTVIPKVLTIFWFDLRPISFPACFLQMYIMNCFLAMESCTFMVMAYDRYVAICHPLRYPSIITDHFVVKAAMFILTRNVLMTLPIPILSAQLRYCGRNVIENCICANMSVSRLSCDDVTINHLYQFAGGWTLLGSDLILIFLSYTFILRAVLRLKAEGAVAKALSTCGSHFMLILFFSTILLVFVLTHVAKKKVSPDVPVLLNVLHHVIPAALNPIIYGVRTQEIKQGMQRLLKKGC
Procedure, shortened: as §1

OR56A4 (Homo sapiens) = target: T7, OR56A4 (Homo sapiens) (UniProt Q8NGH8)
T7 sequence (whole entry): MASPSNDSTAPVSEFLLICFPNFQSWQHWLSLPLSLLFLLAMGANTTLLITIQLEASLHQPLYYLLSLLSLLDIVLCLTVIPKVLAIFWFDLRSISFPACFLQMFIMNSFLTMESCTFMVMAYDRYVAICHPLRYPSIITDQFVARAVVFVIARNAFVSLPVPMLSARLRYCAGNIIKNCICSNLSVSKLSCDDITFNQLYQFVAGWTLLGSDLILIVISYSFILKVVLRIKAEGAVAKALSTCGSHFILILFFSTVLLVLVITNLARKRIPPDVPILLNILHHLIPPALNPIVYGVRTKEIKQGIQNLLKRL
Procedure, shortened: as §1

OR56A5 (Homo sapiens) = target: T8, OR56A5 (Homo sapiens) (UniProt P0C7T3)
T8 sequence (whole entry): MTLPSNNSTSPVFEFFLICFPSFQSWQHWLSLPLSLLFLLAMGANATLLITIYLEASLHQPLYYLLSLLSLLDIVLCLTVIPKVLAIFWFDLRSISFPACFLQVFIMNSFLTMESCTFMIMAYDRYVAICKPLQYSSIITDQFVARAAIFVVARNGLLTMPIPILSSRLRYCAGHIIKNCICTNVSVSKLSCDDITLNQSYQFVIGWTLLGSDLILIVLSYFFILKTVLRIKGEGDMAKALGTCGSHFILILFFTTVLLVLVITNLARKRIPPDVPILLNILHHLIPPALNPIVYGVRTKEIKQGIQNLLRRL
Procedure, shortened: as §1

OR56B1 (Homo sapiens) = target: T9, OR56B1 (Homo sapiens) (UniProt Q8NGI3)
T9 sequence (whole entry): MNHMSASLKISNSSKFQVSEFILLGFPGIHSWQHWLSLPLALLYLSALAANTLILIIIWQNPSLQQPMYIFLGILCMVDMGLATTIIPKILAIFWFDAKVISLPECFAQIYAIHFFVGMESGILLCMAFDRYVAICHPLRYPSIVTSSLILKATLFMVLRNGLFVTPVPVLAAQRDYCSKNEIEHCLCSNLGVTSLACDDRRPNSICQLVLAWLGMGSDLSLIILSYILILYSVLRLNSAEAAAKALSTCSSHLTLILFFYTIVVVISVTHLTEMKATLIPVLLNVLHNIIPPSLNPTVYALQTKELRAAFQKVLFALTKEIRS
Procedure, shortened: as §1

OR56B4 (Homo sapiens) = target: T10, OR56B4 (Homo sapiens) (UniProt Q8NH76)
T10 sequence (whole entry): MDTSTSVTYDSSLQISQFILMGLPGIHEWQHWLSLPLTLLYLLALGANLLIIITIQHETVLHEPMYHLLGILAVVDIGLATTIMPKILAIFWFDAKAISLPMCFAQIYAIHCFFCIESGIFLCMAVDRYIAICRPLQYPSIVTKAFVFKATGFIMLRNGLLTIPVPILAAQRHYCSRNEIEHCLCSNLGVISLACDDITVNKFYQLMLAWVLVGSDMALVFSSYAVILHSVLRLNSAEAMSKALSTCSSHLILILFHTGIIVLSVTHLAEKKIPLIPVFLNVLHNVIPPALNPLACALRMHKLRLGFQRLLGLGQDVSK
Procedure, shortened: as §1

OR5A1 (Homo sapiens) = target: T11, OR5A1 (Homo sapiens) (UniProt Q8NGJ0)
T11 sequence (whole entry): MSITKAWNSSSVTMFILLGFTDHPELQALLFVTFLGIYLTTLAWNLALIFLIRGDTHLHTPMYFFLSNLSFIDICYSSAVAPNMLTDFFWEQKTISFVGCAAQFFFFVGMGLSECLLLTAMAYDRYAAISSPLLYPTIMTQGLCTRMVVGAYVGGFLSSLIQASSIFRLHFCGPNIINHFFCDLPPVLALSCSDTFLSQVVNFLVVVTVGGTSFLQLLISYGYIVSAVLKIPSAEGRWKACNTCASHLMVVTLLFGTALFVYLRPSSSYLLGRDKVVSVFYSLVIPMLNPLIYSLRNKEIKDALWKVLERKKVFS
Procedure, shortened: as §1

OR5A2 (Homo sapiens) = target: T12, OR5A2 (Homo sapiens) (UniProt Q8NGI9)
T12 sequence (whole entry): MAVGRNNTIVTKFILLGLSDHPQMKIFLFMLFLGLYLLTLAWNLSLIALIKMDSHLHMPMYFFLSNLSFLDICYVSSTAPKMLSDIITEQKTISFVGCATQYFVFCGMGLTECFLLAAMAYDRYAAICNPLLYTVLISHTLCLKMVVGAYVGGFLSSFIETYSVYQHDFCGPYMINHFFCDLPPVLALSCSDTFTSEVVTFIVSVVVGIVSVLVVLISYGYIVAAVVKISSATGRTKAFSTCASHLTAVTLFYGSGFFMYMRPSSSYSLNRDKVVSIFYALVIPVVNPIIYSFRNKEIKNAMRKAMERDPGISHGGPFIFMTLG
Procedure, shortened: as §1

OR5AC2 (Homo sapiens) = target: T13, OR5AC2 (Homo sapiens) (UniProt Q9NZP5)
T13 sequence (whole entry): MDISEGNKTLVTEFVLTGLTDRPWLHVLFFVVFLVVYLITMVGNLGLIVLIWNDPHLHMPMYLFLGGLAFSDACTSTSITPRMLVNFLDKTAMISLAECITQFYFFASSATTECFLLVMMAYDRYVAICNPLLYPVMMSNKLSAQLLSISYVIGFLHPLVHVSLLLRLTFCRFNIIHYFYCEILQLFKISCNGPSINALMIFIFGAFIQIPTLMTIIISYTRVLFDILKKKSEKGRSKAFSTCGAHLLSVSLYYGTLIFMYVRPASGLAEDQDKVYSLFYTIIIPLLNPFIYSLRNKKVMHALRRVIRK
Procedure, shortened: as §1

OR5AK2 (Homo sapiens) = target: T14, OR5AK2 (Homo sapiens) (UniProt Q8NH90)
T14 sequence (whole entry): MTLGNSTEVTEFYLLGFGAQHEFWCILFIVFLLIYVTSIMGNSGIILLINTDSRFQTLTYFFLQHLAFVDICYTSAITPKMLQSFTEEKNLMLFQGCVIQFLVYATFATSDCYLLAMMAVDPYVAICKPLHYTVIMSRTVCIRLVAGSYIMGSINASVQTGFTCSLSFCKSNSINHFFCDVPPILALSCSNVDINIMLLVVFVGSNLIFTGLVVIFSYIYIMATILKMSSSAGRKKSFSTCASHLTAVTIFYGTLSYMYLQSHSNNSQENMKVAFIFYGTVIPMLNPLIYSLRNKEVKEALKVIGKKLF
Procedure, shortened: as §1

OR5AN1 (Homo sapiens) = target: T15, OR5AN1 (Homo sapiens) (UniProt Q8NGI8)
T15 sequence (whole entry): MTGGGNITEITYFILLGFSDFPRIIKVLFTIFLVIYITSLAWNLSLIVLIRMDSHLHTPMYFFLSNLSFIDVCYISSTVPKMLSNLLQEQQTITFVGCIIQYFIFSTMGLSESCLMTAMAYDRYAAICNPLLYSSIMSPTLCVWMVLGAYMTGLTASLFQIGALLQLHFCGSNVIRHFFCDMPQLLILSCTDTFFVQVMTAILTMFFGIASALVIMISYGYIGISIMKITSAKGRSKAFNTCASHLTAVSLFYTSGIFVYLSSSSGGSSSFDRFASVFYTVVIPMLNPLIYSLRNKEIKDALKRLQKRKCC
Procedure, shortened: as §1

OR5AP2 (Homo sapiens) = target: T16, OR5AP2 (Homo sapiens) (UniProt Q8NGF4)
T16 sequence (whole entry): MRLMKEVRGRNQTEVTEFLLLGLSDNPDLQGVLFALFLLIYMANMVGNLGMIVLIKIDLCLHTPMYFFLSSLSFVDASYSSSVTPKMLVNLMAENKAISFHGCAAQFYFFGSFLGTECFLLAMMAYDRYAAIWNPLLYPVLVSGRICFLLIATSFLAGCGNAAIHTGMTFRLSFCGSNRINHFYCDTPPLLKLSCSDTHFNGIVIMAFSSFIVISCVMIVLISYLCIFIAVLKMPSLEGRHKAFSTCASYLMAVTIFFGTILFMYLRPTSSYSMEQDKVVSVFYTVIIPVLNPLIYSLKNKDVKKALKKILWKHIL
Procedure, shortened: as §1

Measured: odorant receptor agonist call

CC(CO)CS (configuration not stated)
inactive: all assays above

CCCCCC(S)C(C)CO (configuration not stated)
inactive: all assays above
